What was measured:
Assay type in all cases: cell-based; call rule not given here
[1] = biological target: T1, Aryl hydrocarbon receptor (Homo sapiens, UniProt P35869); assay: Agonist activity at AhR (unknown origin) expressed in mouse H1L1.1c2 cells at 1 to 100 uM after 8 to 10 hrs by luciferase reporter gene assay
T1 sequence (P35869 whole entry): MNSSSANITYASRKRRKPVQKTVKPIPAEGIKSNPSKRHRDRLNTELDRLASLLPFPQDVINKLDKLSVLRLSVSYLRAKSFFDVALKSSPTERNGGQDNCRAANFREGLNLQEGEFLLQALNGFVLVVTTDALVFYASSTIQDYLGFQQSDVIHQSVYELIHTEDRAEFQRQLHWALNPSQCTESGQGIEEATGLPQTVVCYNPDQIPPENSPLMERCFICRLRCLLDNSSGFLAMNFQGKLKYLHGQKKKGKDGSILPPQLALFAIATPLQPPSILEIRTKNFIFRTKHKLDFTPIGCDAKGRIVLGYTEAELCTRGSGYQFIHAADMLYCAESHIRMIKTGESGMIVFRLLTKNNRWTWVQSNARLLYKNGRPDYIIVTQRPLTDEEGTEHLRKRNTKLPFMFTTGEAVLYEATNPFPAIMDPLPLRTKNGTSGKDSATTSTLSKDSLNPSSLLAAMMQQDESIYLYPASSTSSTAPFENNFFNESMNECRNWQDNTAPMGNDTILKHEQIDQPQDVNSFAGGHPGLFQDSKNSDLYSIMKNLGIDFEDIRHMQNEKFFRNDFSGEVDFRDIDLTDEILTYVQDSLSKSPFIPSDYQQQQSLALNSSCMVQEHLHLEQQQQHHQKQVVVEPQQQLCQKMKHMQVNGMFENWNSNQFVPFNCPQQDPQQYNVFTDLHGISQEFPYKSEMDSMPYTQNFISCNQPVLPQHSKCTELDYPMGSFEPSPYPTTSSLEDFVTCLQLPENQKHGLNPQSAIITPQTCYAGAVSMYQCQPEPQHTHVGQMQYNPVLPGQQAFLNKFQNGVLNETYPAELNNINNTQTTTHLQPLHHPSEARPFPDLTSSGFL
In short: (§1)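 AhR luciferase reporter cells were grown and treated with compounds at three concentrations (1, 10 and 100 μM). The reference ligand FICZ was run at 1 μM. The read-out was luciferase activity. Data are given as mean ± SD, with significance at P < 0.05, < 0.01 and < 0.001.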

[2] = biological target: T1, Aryl hydrocarbon receptor; assay: Antagonist activity at AhR (unknown origin) expressed in mouse H1L1.1c2 cells assessed as inhibition of FICZ-induced AhR activation at 1 to 100 uM after 8 to 10 hrs by luciferase reporter gene assay
[3] = biological target: T1, Aryl hydrocarbon receptor; assay: Agonist activity at AhR (unknown origin) expressed in mouse H1L1.1c2 cells at 100 uM after 8 to 10 hrs by luciferase reporter gene assay
[4] = biological target: T1, Aryl hydrocarbon receptor; assay: Agonist activity at AhR (unknown origin) expressed in mouse H1L1.1c2 cells after 8 to 10 hrs by luciferase reporter gene assay; in short: as §1

| SMILES | Activity [1] | inhibition (INH) [2] | Activity [3] | Activity [4] |
| --- | --- | --- | --- | --- |
| COc1cc(/C=C/C(=O)O)ccc1OC/C=C(\C)CCC=C(C)C | Not Active | Not Active |  |  |
| CC(C)=CCC/C(C)=C/COc1ccc2ccc(=O)oc2c1 | Not Active | Not Active |  |  |
| CC(C)(C)COc1ccc2ccc(=O)oc2c1 |  | Not Active | Active |  |
| CC(C)CCOc1ccc2ccc(=O)oc2c1 | Not Active | Not Active |  |  |
| CCC#CCOc1ccc2ccc(=O)oc2c1 [7-(2-PENTYNYLOXY)COUMARIN] |  | Not Active | Active |  |
| C=CCOc1ccc2ccc(=O)oc2c1 [7-ALLYLOXYCOUMARIN] | Not Active | Not Active |  |  |
| CC(C)=CCOc1ccc2ccc(=O)oc2c1 [7-PRENYLOXYCOUMARIN] |  | Not Active |  | Dose-dependent effect |
| CCCOc1ccc2ccc(=O)oc2c1 [7-PROPOXYCOUMARIN] | Not Active | Active |  |  |
| C/C=C/COc1ccc2ccc(=O)oc2c1 [(E)-7-(2-BUTENYLOXY)COUMARIN] |  | Not Active | Active |  |
| COc1cc(/C=C/C(=O)O)ccc1OCC=C(C)C [BOROPINIC ACID] |  | Not Active |  | Dose-dependent effect |
| CCOc1ccc2ccc(=O)oc2c1 [ETHOXYCOUMARIN] | Not Active | Not Active |  |  |
| COc1ccc2ccc(=O)oc2c1 [HERNIARIN] | Not Active | Not Active |  |  |
| O=c1ccc2ccc(O)cc2o1 [UMBELLIFERONE] | Not Active | Not Active |  |  |

— ChEMBL document CHEMBL4190192, “Interaction of 7-Alkoxycoumarins with the Aryl Hydrocarbon Receptor” (J Nat Prod, 2017)
